Test results reported in ChEMBL document CHEMBL4024802, “3-((R)-4-(((R)-6-(2-Bromo-4-fluorophenyl)-5-(ethoxycarbonyl)-2-(thiazol-2-yl)-3,6-dihydropyrimidin-4-yl)methyl)morpholin-2-yl)propanoic Acid (HEC72702), a Novel Hepatitis B Virus Capsid Inhibitor Based on Clinical Candidate GLS4” (J Med Chem, 2018).

Key:
[1] = AUC (0 to 24 hrs) in Sprague-Dawley rat at 5 mg/kg, po administered as single dose by LC-MS/MS analysis; assay type: ADME, organism-based; parameters: time < 24 hr, dose 5 mg/kg, route oral; conditions: in vivo
Outline: (§1)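 Male Sprague−Dawley rats (6−7 weeks, 190−240 g), fasted overnight with food returned 4 h post-dose; 3 rats iv, 3 po; vehicle 5% DMSO, 5% solutol, 90% saline. Heparinized plasma frozen at −80 °C, analysed by LC-MS/MS; noncompartmental PK parameters, BLQ values excluded.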

[2] = Intrinsic clearance in mouse liver microsomes at 1 uM preincubated for 10 mins followed by NADPH addition measured up to 60 mins by LC-MS/MS analysis; assay type: ADME, microsome; conditions: read-out: CLH
[3] = Plasma concentration in Beagle dog at 2 mg/kg, iv administered as single dose after 24 hrs by LC-MS/MS analysis; assay type: ADME, organism-based, Canis lupus familiaris
Outline: (§2)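 Beagle dogs, 7−9 months, 8−12 kg, non-naive, fasted overnight; 3 dogs per iv or po group; dosed in 5% DMSO/5% solutol/90% saline. Serial blood into sodium heparin, plasma separated at 4 °C, stored −80 °C; LC-MS/MS quantitation; noncompartmental analysis, BLQs omitted.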

[4] = Volume of distribution at steady state in Beagle dog at 2 mg/kg, iv administered as single dose by LC-MS/MS analysis; assay type: ADME, organism-based, Canis lupus familiaris; conditions: in vivo, read-out: Vdss
Outline: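 Non-naive beagle dogs (7−9 months, 8−12 kg) were fasted overnight, with 3 animals in the iv group. Compound was given as a single dose in 5% DMSO, 5% solutol and 90% saline. Plasma was taken from heparinized blood at each time point and stored at −80 °C. Levels were measured by LC-MS/MS, with noncompartmental analysis and BLQ values omitted.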

[5] = AUC (0 to 24 hrs) in Sprague-Dawley rat at 2 mg/kg, iv administered as single dose by LC-MS/MS analysis; assay type: ADME, organism-based; parameters: dose 2 mg/kg, time < 24 hr, route intravenous; conditions: in vivo; outline: as §1
[6] = Clearance in Sprague-Dawley rat at 2 mg/kg, iv administered as single dose by LC-MS/MS analysis; assay type: ADME, organism-based; conditions: in vivo; outline: as §1
[7] = Oral bioavailability in Sprague-Dawley rat at 5 mg/kg administered as single dose by LC-MS/MS analysis; assay type: ADME, organism-based; conditions: in vivo; outline: as §1
[8] = Volume of distribution at steady state in Sprague-Dawley rat at 2 mg/kg, iv administered as single dose by LC-MS/MS analysis; assay type: ADME, organism-based; conditions: in vivo, read-out: Vdss
Outline: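 Male Sprague−Dawley rats (6−7 weeks, 190−240 g) were fasted overnight, with food returned 4 h post-dose and n = 3 in the iv group. A single dose was given in 5% DMSO, 5% solutol and 90% saline. Heparinized plasma was separated at 4 °C and frozen at −80 °C. Concentrations were measured by LC-MS/MS, with parameters from noncompartmental analysis and BLQs excluded.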

[9] = AUC (0 to 24 hrs) in Beagle dog at 2 mg/kg, iv administered as single dose by LC-MS/MS analysis; assay type: ADME, organism-based, Canis lupus familiaris; parameters: dose 2 mg/kg, time < 24 hr, route intravenous; conditions: in vivo; outline: as §2
[10] = Clearance in Beagle dog at 2 mg/kg, iv administered as single dose by LC-MS/MS analysis; assay type: ADME, organism-based, Canis lupus familiaris; conditions: in vivo; outline: as §2
[11] = Intrinsic clearance in human liver microsomes at 1 uM preincubated for 10 mins followed by NADPH addition measured up to 60 mins by LC-MS/MS analysis; assay type: ADME, microsome; conditions: read-out: CLH
[12] = Cmax in Beagle dog at 5 mg/kg, po administered as single dose by LC-MS/MS analysis; assay type: ADME, organism-based, Canis lupus familiaris; parameters: dose 5 mg/kg, route oral; conditions: in vivo; outline: as §2
[13] = AUC (0 to 24 hrs) in Beagle dog at 5 mg/kg, po administered as single dose by LC-MS/MS analysis; assay type: ADME, organism-based, Canis lupus familiaris; parameters: time < 24 hr, dose 5 mg/kg, route oral; conditions: in vivo; outline: as §2
[14] = Cmax in Beagle dog at 2 mg/kg, iv administered as single dose by LC-MS/MS analysis; assay type: ADME, organism-based, Canis lupus familiaris; parameters: dose 2 mg/kg, route intravenous; conditions: in vivo; outline: as §2
[15] = Plasma concentration in Beagle dog at 5 mg/kg, po administered as single dose after 24 hrs by LC-MS/MS analysis; assay type: ADME, organism-based, Canis lupus familiaris; outline: as §2
[16] = (§3) Intrinsic clearance in dog liver microsomes at 1 uM preincubated for 10 mins followed by NADPH addition measured up to 60 mins by LC-MS/MS analysis; assay type: ADME, Canis lupus familiaris, microsome; conditions: liver microsomes, read-out: CLH
[17] = Oral bioavailability in Beagle dog at 5 mg/kg administered as single dose by LC-MS/MS analysis; assay type: ADME, organism-based, Canis lupus familiaris; conditions: in vivo
[18] = Plasma concentration in Balb/c mouse at 12.5 mg/kg, po bid after 24 hrs by LC-MS/MS analysis; assay type: ADME, organism-based
[19] = Half life in Beagle dog at 2 mg/kg, iv administered as single dose by LC-MS/MS analysis; assay type: ADME, organism-based, Canis lupus familiaris; conditions: in vivo
[20] = Drug uptake in Balb/c mouse liver at 12.5 mg/kg, po bid after 24 hrs by LC-MS/MS analysis; assay type: ADME, organism-based; conditions: read-out: Drug uptake
Liver = experiment: as §3; assay type: ADME, Canis lupus familiaris, microsome; conditions: microsomes, 1 h, 1 µM

SMILES | AUC(0-t) at 24 h [1] [ng·h/mL] | CLint scaled at 1 µM [2] [mL/min/kg] | AUC(0-t) at 24 h [5] [ng·h/mL] | clearance [6] [mL/min/kg] | bioavailability [7] [%] | Vd [8] [L/kg] | CLint scaled at 1 µM [11] [mL/min/kg] | CLint scaled at 1 µM [16] [mL/min/kg] | further results
CCOC(=O)C1=C(CN2CCOCC2)NC(c2nccs2)=NC1c1ccc(F)cc1Br (centres undefined) | 90 | 485 | 405 | 82.2 | 8.9 | 4.85 | 20 | – | concentration at 24 h [3]: 15 ng/mL; Vd [4]: 15.8 L/kg; AUC(0-t) at 24 h [9]: 1470 ng·h/mL; clearance [10]: 16.6 mL/min/kg; Cmax [12]: 391 ng/mL; AUC(0-t) at 24 h [13]: 1010 ng·h/mL; Cmax [14]: 1420 ng/mL; concentration at 24 h [15]: 9 ng/mL
CCOC(=O)C1=C(CN2CCO[C@H](CCC(=O)O)C2)NC(c2nccs2)=N[C@H]1c1ccc(F)cc1Br | 4900 | 385 | 4110 | 8.11 | 47.7 | 0.41 | 18 | 14 | concentration at 24 h [3]: 47 ng/mL; Vd [4]: 0.76 L/kg; bioavailability [17]: 114%; concentration at 24 h [18]: 849 ng/mL; half-life [19]: 5.71 h; AUC(0-t) at 24 h [9]: 16500 ng·h/mL; clearance [10]: 1.93 mL/min/kg; AUC(0-t) at 24 h [13]: 47900 ng·h/mL; Cmax [14]: 2050 ng/mL; concentration at 24 h [15]: 232 ng/mL; concentration at 24 h [20]: 361 ng/g
CCOC(=O)C1=C(CN2CCO[C@H](C)[C@H]2C(=O)O)NC(c2nccs2)=N[C@H]1c1ccc(F)cc1Br | 1750 | 89 | 1610 | 20.6 | 44.5 | 0.37 | 5 | – | CLH (Liver): Stable

More lines, main results first:

AUC(0-t) at 24 h [1] [ng·h/mL] | CLint scaled at 1 µM [2] [mL/min/kg] | AUC(0-t) at 24 h [5] [ng·h/mL] | clearance [6] [mL/min/kg] | bioavailability [7] [%] | Vd [8] [L/kg] | CLint scaled at 1 µM [11] [mL/min/kg] | CLint scaled at 1 µM [16] [mL/min/kg] | SMILES | further results
548 | 377 | 948 | 34.9 | 23.1 | 0.4 | 7 | 29 | CCOC(=O)C1=C(CN2CCOC[C@H]2C(=O)O)NC(c2nccs2)=N[C@H]1c1ccc(F)cc1Br | –
572 | 316 | 423 | 78.7 | 54 | 1.53 | 23 | 46 | CCOC(=O)C1=C(CN2CCOC[C@@H]2CCC(=O)O)NC(c2nccs2)=N[C@H]1c1ccc(F)cc1Br | –
999 | 362 | 965 | 34.4 | 41.3 | 0.77 | 21 | 55 | CCOC(=O)C1=C(CN2CC(F)(F)C[C@@H]2CCC(=O)O)NC(c2nccs2)=N[C@H]1c1ccc(F)cc1Br | –
436 | 281 | 430 | 77.3 | 41 | 1.24 | 21 | 11 | CCOC(=O)C1=C(CN2CCO[C@@H](CCC(=O)O)C2)NC(c2nccs2)=N[C@H]1c1ccc(F)cc1Br | –
